The record followed here is ChEMBL document CHEMBL2021845, “Targeting anthracycline-resistant tumor cells with synthetic aloe-emodin glycosides” (ACS Med Chem Lett, 2011).

Active and inactive are the calls of the source. The calls are words filed in the database; no cut-off is given here.

A short description of series [1]: Cytotoxicity against human NAR cells after 24 hrs by XTT assay. The format is functional, cell-based. In general terms: Tetrazolium dyes change colour on reduction, which living cells bring about.
The subject of series [2] is MOLT-4. The experiment in a line: Cytotoxicity against human MOLT4 cells after 24 hrs by XTT assay. The conditions noted are these: MOLT-4, 24 h. The format is functional, cell-based.
The subject of series [3] is OVCAR-3. The series can be described thus: Cytotoxicity against human OVCAR3 cells assessed as cell viability at 20 uM after 24 hrs by XTT assay. The format is functional. The conditions noted are these: OVCAR-3, 24 h, read-out: Activity.
Series [4] deals with MCF7. The series can be described thus: Cytotoxicity against human MCF7 cells after 24 hrs by XTT assay. The conditions noted are these: MCF7, 24 h. The format is functional, cell-based.
For series [5], the system named is Nucleic Acid. The experiment in a line: Binding affinity to Escherichia coli pBR322 DNA assessed as DNA migration at 200 uM after 15 mins by agarose gel electrophoresis. The format is nucleic-acid assay. The procedure, abridged:
(§1)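 Supercoiled plasmid pBR322 DNA was preincubated with compound at 200 or 20 μM. Samples were run on a 1% agarose gel for 4 h at 70 V and stained with ethidium bromide. Unwinding was judged qualitatively from the shift in migration of supercoiled DNA against a no-drug lane.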

The test system of series [6] is SK-OV-3. The experiment in a line: Cytotoxicity against human SKOV3 cells after 24 hrs by XTT assay. The format is functional, cell-based. The conditions noted are these: SK-OV-3, 24 h.
In series [7] the test system is OVCAR-3. The experiment in a line: Cytotoxicity against human OVCAR3 cells after 24 hrs by XTT assay. The format is functional, cell-based. The conditions noted are these: OVCAR-3, 24 h.
The test system of series [8] is Nucleic Acid. The experiment in a line: Binding affinity to Escherichia coli pBR322 DNA assessed as DNA unwinding at 5 to 10 uM after 15 mins by agarose gel electrophoresis. The format is nucleic-acid assay.
Series [9] concerns MCF7. The series can be described thus: Cytotoxicity against doxorubicin-resistant human MCF7 cells assessed as cell viability at 20 uM after 24 hrs by XTT assay. The format is functional. The conditions noted are these: MCF7, 24 h, read-out: Activity.
The test system of series [10] is SK-OV-3. The experiment in a line: Cytotoxicity against human SKOV3 cells assessed as cell viability at 20 uM after 24 hrs by XTT assay. The format is functional. The conditions noted are these: SK-OV-3, 24 h, read-out: Activity.
A short description of series [11]: Drug uptake in doxorubicin-resistant human NAR cell plasma membrane at 5 uM after 2 hrs by confocal microscopic analysis. The format is ADME, cell-based. In a few lines:
(§2)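 P-gp-overexpressing NAR ovarian cancer cells were incubated with 5 μM compound for 2 h, then fixed in paraformaldehyde. Plasma membranes were stained with carbocyanine tracer DiD. Confocal imaging used Ex/Em 488/525 nm for the drug and 640/685 nm for DiD, to localize drug in membrane versus cell interior.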

In series [12] the test system is NAR. The experiment in a line: Cytotoxicity against human NAR cells assessed as induction of cell death at 10 uM after 24 hrs by trypan blue dye exclusion test. The format is functional, cell-based. In a few lines: (§3)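 Cells were incubated with 10 μM compound for 24 h. A trypan blue dye exclusion test in cell suspension then counted total and dye-stained (dead) cells against an untreated control.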

Series [13] can be described thus: Toxicity in Wistar rat erythrocytes assessed as hemolysis at 50 uM after 1 hr. The format is cell-based, Erythrocyte. The conditions noted are these: read-out: Activity.
A short description of series [14]: Cytotoxicity against human lymphocytes assessed as cell viability at 20 uM after 24 hrs by XTT assay relative to untreated control. The conditions noted are these: read-out: Activity. The format is cell-based, Lymphocyte. In a few lines:
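Normal human lymphocyte samples from two individuals; 24 h incubation with compound at 20 μM; viability expressed relative to an untreated cell control.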

The test system of series [15] is Nucleic Acid. The series can be described thus: Binding affinity to Escherichia coli pBR322 DNA assessed as DNA migration at 20 uM after 15 mins by agarose gel electrophoresis. The format is nucleic-acid assay. In a few lines: as §1
Series [16] deals with OVCAR-3. The experiment in a line: Cytotoxicity against human OVCAR3 cells assessed as induction of cell death at 10 uM after 24 hrs by trypan blue dye exclusion test. The format is functional, cell-based. The procedure, abridged: as §3
The test system of series [17] is NAR. The experiment in a line: (§4) Cytotoxicity against doxorubicin-resistant human NAR cells assessed as cell viability at 100 uM after 24 hrs by XTT assay. The format is functional. In a few lines: (§5)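 NAR ovarian cancer cells with P-glycoprotein efflux pump overexpression; 24 h exposure to compound up to 100 μM; cell viability read-out.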
The nature of series [18]: Cytotoxicity against human lymphocytes assessed as cell viability after 24 hrs by XTT assay relative to untreated control. The format is cell-based. The conditions noted are these: Lymphocyte. In a few lines:
(§6)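 Normal human lymphocytes from two individual donors were exposed to compound for 24 h or for a 3 h incubation. Viability was expressed relative to an untreated-cell control, and IC50 was derived per blood sample.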

Series [19] in a line: Cytotoxicity against human lymphocytes assessed as cell viability after 3 hrs by XTT assay relative to untreated control. The format is cell-based. The conditions noted are these: Lymphocyte. The procedure, abridged:
as §6

Series [20] can be described thus: Cellular uptake in doxorubicin-resistant human NAR cells at 5 uM after 2 hrs by confocal microscopic analysis. The format is ADME, cell-based. The procedure, abridged:
as §2

A short description of series [21]: as §4. The format is functional. The conditions noted are these: read-out: Activity. The procedure, abridged:
as §5

For orientation: IC50 means the midpoint of a concentration-inhibition curve. For `C[C@H]1O[C@@H](OCc2cc(O)c3c(c2)C(=O)c2cccc(O)c2C3=O)C[C@H](N)[C@@H]1O`, the IC50 is 28.3 µM in series [1]; 12.8 µM in series [2]; above 20 µM in series [4]; above 20 µM in series [6]; above 20 µM in series [7]. Moreover, the viability at 20 µM was found to be 60% in series [3], 83% in [9] and 84% in series [10]. In addition, the outcome in series [5] and in series [8] was inactive.
`C[C@@H]1O[C@@H](OCc2cc(O)c3c(c2)C(=O)c2cccc(O)c2C3=O)C[C@@H](N)[C@H]1O`: the IC50 in series [1] is 18 µM; in [2], 5.4 µM; in series [4], 12.7 µM; in series [6], 13.5 µM; in [7], 15.7 µM. Moreover, the result in [5] and in series [8] was inactive.
For `COc1cccc2c1C(=O)c1c(O)c3c(c(O)c1C2=O)C[C@@](O)(C(=O)CO)C[C@@H]3O[C@H]1C[C@H](N)[C@H](O)[C@H](C)O1` [DOXORUBICIN], the IC50 in series [1] was above 100 µM; in series [2], 0.2 µM; in series [4], above 20 µM; in [6] it was above 20 µM; in series [7] it was above 20 µM. The Drug uptake entry in series [11] was “Active”. Besides, the result in series [12], in [16] and in series [17] was inactive. Moreover, the hemolysis at 1 h, 50 µM in series [13] was determined as 2%. In addition, the viability at 24 h, 20 µM in series [14] came out at 100%. The result in series [15] and in [5] was Active. The viability at 20 µM in series [3] was 61%; in [9], 83%; in series [10], 63%.
Regarding `C[C@@H]1O[C@@H](OCc2cc(O)c3c(c2)C(=O)c2cccc(O)c2C3=O)C[C@H](N)[C@H]1O`, the IC50 was 8.6 µM in [1]; 3 µM in series [18]; 3 µM in series [19]; 5.8 µM in [2]; 7.1 µM in series [4]; 6.9 µM in [6]. For the same molecule, in [7], the IC50 is 5.2 µM. Further, the result in [12] and in series [16] was Active. Further, in series [20], the Drug uptake result is recorded as “Active”. Besides, the hemolysis at 1 h, 50 µM in [13] amounted to 3%. Further, the result in series [5] and in [8] was inactive.
With `C[C@H]1O[C@@H](OCc2cc(O)c3c(c2)C(=O)c2cccc(O)c2C3=O)C[C@@H](N)[C@@H]1O`, the IC50 is above 100 µM in series [1]; 7.6 µM in series [2]; 11.9 µM in series [4]; above 20 µM in series [6]; 6.4 µM in [7]. In addition, the result in [5] and in series [8] was inactive. Also, the viability at 20 µM in series [10] was found to be 92%.
Regarding `O=C1c2cccc(O)c2C(=O)c2c(O)cc(CO)cc21` [ALOE-EMODIN], the IC50 in series [1] is above 100 µM; in [2], above 20 µM; in series [4], above 20 µM; in series [6] it was above 20 µM; in series [7], above 20 µM. The hemolysis at 1 h, 50 µM in series [13] turned out to be 0%. Besides, in series [14], the viability at 24 h, 20 µM was 77%. Also, in series [5], the result was inactive. Moreover, the viability at 100 µM in series [21] was found to be 78%. Further, the viability at 20 µM in [9] was found to be 77%; in series [10], 98%.
